From ChEMBL document CHEMBL1156952, “Synthesis and biological evaluations of novel bendazac lysine analogues as potent anticataract agents” (Bioorg Med Chem Lett, 2010)
Values after ≈ are worked out from the molar mass of the structure shown.

Tests used:
[1] = Anticataract activity against FeCl3/H2O2-induced cataract in rabbit lens assessed as extensive mature nuclear opacity at 0.5 mM treated 1 hr before FeCl3/H2O2 challenge measured after 24 hrs; type: functional, Oryctolagus cuniculus, Lens of camera-type eye
[2] = Aqueous solubility of the compound; type: physicochemical; conditions: water (aqueous)
[3] = Anticataract activity against FeCl3/H2O2-induced cataract in rat lens assessed as middle degree of opacificaion at 0.5 mM treated 1 hr before FeCl3/H2O2 challenge measured after 24 hrs; type: functional, Lens of camera-type eye
Procedure, shortened: (§1)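 Isolated rat lenses were cultured in DMEM and challenged with FeCl3 (0.02%) plus H2O2 (0.5%). Compounds were added at 0.5 mM to the medium of transparent lenses, with a challenged, untreated control. Lenses were scored as the percentage at each opacification grade (−, +, ++, +++).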

[4] = Anticataract activity against FeCl3/H2O2-induced cataract in rabbit lens assessed as absence of opacificaion at 0.5 mM treated 1 hr before FeCl3/H2O2 challenge measured after 24 hrs; type: functional, Oryctolagus cuniculus, Lens of camera-type eye
[5] = Anticataract activity against FeCl3/H2O2-induced cataract in rabbit lens assessed as middle degree of opacificaion at 0.5 mM treated 1 hr before FeCl3/H2O2 challenge measured after 24 hrs; type: functional, Oryctolagus cuniculus, Lens of camera-type eye
[6] = Anticataract activity against FeCl3/H2O2-induced cataract in rat lens assessed as extensive mature nuclear opacity at 0.5 mM treated 1 hr before FeCl3/H2O2 challenge measured after 24 hrs; type: functional, Lens of camera-type eye; procedure, shortened: as §1
[7] = Anticataract activity against FeCl3/H2O2-induced cataract in rat lens assessed as absence of opacificaion at 0.5 mM treated 1 hr before FeCl3/H2O2 challenge measured after 24 hrs; type: functional, Lens of camera-type eye; procedure, shortened: as §1
[8] = Anticataract activity against FeCl3/H2O2-induced cataract in rat lens assessed as slight degree of opacificaion at 0.5 mM treated 1 hr before FeCl3/H2O2 challenge measured after 24 hrs; type: functional, Lens of camera-type eye; procedure, shortened: as §1
[9] = Anticataract activity against FeCl3/H2O2-induced cataract in rabbit lens assessed as slight degree of opacificaion at 0.5 mM treated 1 hr before FeCl3/H2O2 challenge measured after 24 hrs; type: functional, Oryctolagus cuniculus, Lens of camera-type eye
[10] = species: Oryctolagus cuniculus; assay: Induction of water-solvent protein level in rabbit lens homogenates at 5 mM (Rvb= 7.40 +/-0.73 mg/mL); type: functional, tissue-based; conditions: Lens of camera-type eye
Procedure, shortened: (§2)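 Rabbit lenses were cultured in DMEM under FeCl3 (0.02%) plus H2O2 (2%) challenge, with compound at 5, 10 or 15 mM in the medium. Each group's lenses were then homogenized. Water-soluble protein, total antioxidant capacity and malondialdehyde were each measured in the homogenate with a reagent kit.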

[11] = species: Oryctolagus cuniculus; assay: Reduction of malondialdehyde level in rabbit lens homogenates at 5 mM (Rvb= 0.46 +/-0.27 nmol/mg); type: functional, tissue-based; conditions: Lens of camera-type eye; procedure, shortened: as §2
[12] = species: Oryctolagus cuniculus; assay: Induction of total-antioxidant capacity level in rabbit lens homogenates at 5 mM (Rvb= 0.04 u/mg); type: functional, tissue-based; conditions: Lens of camera-type eye; procedure, shortened: as §2
[13] = Anticataract activity against FeCl3/H2O2-induced cataract in rabbit lens assessed as middle degree of opacificaion at 10 mM treated 1 hr before FeCl3/H2O2 challenge measured after 24 hrs; type: functional, Oryctolagus cuniculus, Lens of camera-type eye
[14] = Anticataract activity against FeCl3/H2O2-induced cataract in rabbit lens assessed as slight degree of opacificaion at 10 mM treated 1 hr before FeCl3/H2O2 challenge measured after 24 hrs; type: functional, Oryctolagus cuniculus, Lens of camera-type eye
[15] = Anticataract activity against FeCl3/H2O2-induced cataract in rabbit lens assessed as absence of opacificaion at 10 mM treated 1 hr before FeCl3/H2O2 challenge measured after 24 hrs; type: functional, Oryctolagus cuniculus, Lens of camera-type eye
[16] = Anticataract activity against FeCl3/H2O2-induced cataract in rabbit lens assessed as extensive mature nuclear opacity at 10 mM treated 1 hr before FeCl3/H2O2 challenge measured after 24 hrs; type: functional, Oryctolagus cuniculus, Lens of camera-type eye
[17] = species: Oryctolagus cuniculus; assay: Anticataract activity against FeCl3/H2O2-induced cataract in rabbit lens treated 1 hr before FeCl3/H2O2 challenge measured after 24 hrs; type: functional, tissue-based; conditions: Lens of camera-type eye
[18] = species: Oryctolagus cuniculus; assay: Reduction of malondialdehyde level in rabbit lens homogenates at 15 mM (Rvb= 0.46 +/-0.27 nmol/mg); type: functional, tissue-based; conditions: Lens of camera-type eye; procedure, shortened: as §2
[19] = species: Oryctolagus cuniculus; assay: Induction of total-antioxidant capacity level in rabbit lens homogenates at 10 mM (Rvb= 0.04 u/mg); type: functional, tissue-based; conditions: Lens of camera-type eye; procedure, shortened: as §2
[20] = species: Oryctolagus cuniculus; assay: Reduction of malondialdehyde level in rabbit lens homogenates at 10 mM (Rvb= 0.46 +/-0.27 nmol/mg); type: functional, tissue-based; conditions: Lens of camera-type eye; procedure, shortened: as §2
[21] = species: Oryctolagus cuniculus; assay: Induction of total-antioxidant capacity level in rabbit lens homogenates at 15 mM (Rvb= 0.04 u/mg); type: functional, tissue-based; conditions: Lens of camera-type eye; procedure, shortened: as §2
[22] = Anticataract activity against FeCl3/H2O2-induced cataract in rabbit lens assessed as extensive mature nuclear opacity at 5 mM treated 1 hr before FeCl3/H2O2 challenge measured after 24 hrs; type: functional, Oryctolagus cuniculus, Lens of camera-type eye
[23] = Anticataract activity against FeCl3/H2O2-induced cataract in rabbit lens assessed as middle degree of opacificaion at 5 mM treated 1 hr before FeCl3/H2O2 challenge measured after 24 hrs; type: functional, Oryctolagus cuniculus, Lens of camera-type eye
[24] = Anticataract activity against FeCl3/H2O2-induced cataract in rabbit lens assessed as absence of opacificaion at 5 mM treated 1 hr before FeCl3/H2O2 challenge measured after 24 hrs; type: functional, Oryctolagus cuniculus, Lens of camera-type eye
[25] = Anticataract activity against FeCl3/H2O2-induced cataract in rabbit lens assessed as slight degree of opacificaion at 5 mM treated 1 hr before FeCl3/H2O2 challenge measured after 24 hrs; type: functional, Oryctolagus cuniculus, Lens of camera-type eye
[26] = Anticataract activity against FeCl3/H2O2-induced cataract in rabbit lens assessed as middle degree of opacificaion at 15 mM treated 1 hr before FeCl3/H2O2 challenge measured after 24 hrs; type: functional, Oryctolagus cuniculus, Lens of camera-type eye
[27] = Anticataract activity against FeCl3/H2O2-induced cataract in rabbit lens assessed as slight degree of opacificaion at 15 mM treated 1 hr before FeCl3/H2O2 challenge measured after 24 hrs; type: functional, Oryctolagus cuniculus, Lens of camera-type eye
[28] = Anticataract activity against FeCl3/H2O2-induced cataract in rabbit lens assessed as absence of opacificaion at 15 mM treated 1 hr before FeCl3/H2O2 challenge measured after 24 hrs; type: functional, Oryctolagus cuniculus, Lens of camera-type eye
[29] = Anticataract activity against FeCl3/H2O2-induced cataract in rabbit lens assessed as extensive mature nuclear opacity at 15 mM treated 1 hr before FeCl3/H2O2 challenge measured after 24 hrs; type: functional, Oryctolagus cuniculus, Lens of camera-type eye

O=C([O-])C(Oc1nn(Cc2ccccc2)c2ccccc12)C(=O)[O-].[Na+].[Na+]
Activity [1]: 0% | solubility [2]: 3 mg/mL | Activity [3]: 20% | Activity [4]: 0% | Activity [5]: 40% | Activity [6]: 0% | Activity [7]: 0% | Activity [8]: 80% | Activity [9]: 60%

NCCCC[C@H](N)C(=O)O.O=C(O)C(Oc1nn(Cc2ccccc2)c2ccccc12)C(=O)O
Activity [1]: 35% | solubility [2]: 123 mg/mL | Activity [3]: 70% | Activity [4]: 0% | Activity [5]: 35% | Activity [6]: 15% | Activity [7]: 0% | Activity [8]: 15% | Activity [9]: 30%

N[C@@H](Cc1c[nH]cn1)C(=O)O.O=C(O)C(Oc1nn(Cc2cccc(Cl)c2)c2ccccc12)C(=O)O
solubility [2]: 115 mg/mL

NCCCC[C@H](N)C(=O)O.O=C(O)C(Oc1nn(Cc2cccc(F)c2)c2ccccc12)C(=O)O
solubility [2]: 134 mg/mL | Activity [3]: 45% | Activity [6]: 0% | Activity [7]: 0% | Activity [8]: 55%

O=C(O)COc1nn(Cc2ccccc2)c2ccccc12
WSP level [10]: 9.34 mg/mL | MDA level [11]: 0.22 nmol/mg | T-AOC level [12]: 0.17 U/mg

O=C(O)C(Oc1nn(Cc2ccccc2)c2ccccc12)C(=O)O
solubility [2]: < 1 mg/mL

O=C([O-])C(Oc1nn(Cc2cccc(Cl)c2)c2ccccc12)C(=O)[O-].[K+].[K+]
solubility [2]: < 1 mg/mL

O=C(O)C(Oc1nn(Cc2ccc(Cl)cc2)c2ccccc12)C(=O)O
solubility [2]: < 1 mg/mL

Cc1ccc(Cn2nc(OC(C(=O)[O-])C(=O)[O-])c3ccccc32)cc1.[K+].[K+]
solubility [2]: < 1 mg/mL

O=C([O-])C(Oc1nn(Cc2ccccc2)c2ccccc12)C(=O)[O-].[K+].[K+]
Activity [1]: 30% | solubility [2]: 2.2 mg/mL | Activity [3]: 50% | Activity [4]: 0% | Activity [5]: 40% | Activity [6]: 50% | Activity [7]: 0% | Activity [8]: 0% | Activity [9]: 30%

NCCCC[C@H](N)C(=O)O.O=C(O)COc1nn(Cc2ccccc2)c2ccccc12 [BENDAZAC LYSINE]
Activity [1]: 0% | solubility [2]: 93.8 mg/mL | Activity [3]: 40% | Activity [13]: 15% | Activity [14]: 65% | Activity [4]: 0% | Activity [5]: 25% | Activity [6]: 5% | Activity [7]: 0% | Activity [8]: 55% | Activity [15]: 20% | Activity [9]: 75% | Activity [16]: 0%

Cc1ccc(Cn2nc(OC(C(=O)O)C(=O)O)c3ccccc32)cc1
solubility [2]: < 1 mg/mL

O=C([O-])C(Oc1nn(Cc2cccc(F)c2)c2ccccc12)C(=O)[O-].[K+].[K+]
solubility [2]: 2.4 mg/mL

N[C@@H](Cc1c[nH]cn1)C(=O)O.O=C(O)C(Oc1nn(Cc2ccccc2)c2ccccc12)C(=O)O [listing 1 of 2 here]
Activity [17]: Dose-dependent effect | MDA level [18]: 0.08 nmol/mg | T-AOC level [19]: 0.64 U/mg | WSP level [10]: 13 mg/mL | MDA level [20]: 0.03 nmol/mg | MDA level [11]: 0.04 nmol/mg | T-AOC level [21]: 0.34 U/mg | T-AOC level [12]: 0.21 U/mg

O=C(O)COc1nn(Cc2ccccc2)c2ccccc12 [BENDAZAC]
solubility [2]: < 1 mg/mL

Cc1ccc(Cn2nc(OC(C(=O)O)C(=O)O)c3ccccc32)cc1.NCCCC[C@H](N)C(=O)O
solubility [2]: 57.4 mg/mL

Cc1ccc(Cn2nc(OC(C(=O)[O-])C(=O)[O-])c3ccccc32)cc1.[Na+].[Na+]
solubility [2]: < 1 mg/mL

N[C@@H](Cc1c[nH]cn1)C(=O)O.O=C(O)C(Oc1nn(Cc2ccccc2)c2ccccc12)C(=O)O [listing 2 of 2 here]
Activity [1]: 0% | Activity [22]: 0% | solubility [2]: 180 mg/mL | Activity [3]: 15% | Activity [13]: 0% | Activity [14]: 10% | Activity [23]: 0% | Activity [4]: 0% | Activity [5]: 35% | Activity [24]: 30% | Activity [6]: 0% | Activity [25]: 70% | Activity [7]: 0% | Activity [8]: 85% | Activity [26]: 0% | Activity [27]: 0% | Activity [15]: 90% | Activity [9]: 65% | Activity [16]: 0% | Activity [28]: 100% | Activity [29]: 0%

O=C(O)C(Oc1nn(Cc2cccc(Cl)c2)c2ccccc12)C(=O)O
solubility [2]: < 1 mg/mL

NCCCC[C@H](N)C(=O)O.O=C(O)C(Oc1nn(Cc2ccc(Cl)cc2)c2ccccc12)C(=O)O
solubility [2]: 312 mg/mL

O=C([O-])C(Oc1nn(Cc2ccc(Cl)cc2)c2ccccc12)C(=O)[O-].[Na+].[Na+]
solubility [2]: < 1 mg/mL

O=C(O)C(Oc1nn(Cc2cccc(F)c2)c2ccccc12)C(=O)O
solubility [2]: 2 mg/mL (≈ 5.81 mM)

O=C([O-])C(Oc1nn(Cc2cccc(F)c2)c2ccccc12)C(=O)[O-].[Na+].[Na+]
Activity [1]: 0% | solubility [2]: 3.2 mg/mL | Activity [3]: 35% | Activity [4]: 0% | Activity [5]: 20% | Activity [6]: 5% | Activity [7]: 0% | Activity [8]: 60% | Activity [9]: 80%

Cc1ccc(Cn2nc(OC(C(=O)O)C(=O)O)c3ccccc32)cc1.N[C@@H](Cc1c[nH]cn1)C(=O)O
solubility [2]: 71 mg/mL

N[C@@H](Cc1c[nH]cn1)C(=O)O.O=C(O)C(Oc1nn(Cc2cccc(F)c2)c2ccccc12)C(=O)O
solubility [2]: 56.6 mg/mL

NCCCC[C@H](N)C(=O)O.O=C(O)C(Oc1nn(Cc2cccc(Cl)c2)c2ccccc12)C(=O)O
Activity [1]: 65% | solubility [2]: 195 mg/mL | Activity [3]: 30% | Activity [4]: 0% | Activity [5]: 35% | Activity [6]: 15% | Activity [7]: 0% | Activity [8]: 55% | Activity [9]: 0%

N[C@@H](Cc1c[nH]cn1)C(=O)O.O=C(O)C(Oc1nn(Cc2ccc(Cl)cc2)c2ccccc12)C(=O)O
solubility [2]: 51 mg/mL

O=C([O-])C(Oc1nn(Cc2cccc(Cl)c2)c2ccccc12)C(=O)[O-].[Na+].[Na+]
solubility [2]: 1.2 mg/mL

O=C([O-])C(Oc1nn(Cc2ccc(Cl)cc2)c2ccccc12)C(=O)[O-].[K+].[K+]
solubility [2]: < 1 mg/mL
